Experiment [1] concerns SK-BR-3. Description: Antiproliferative activity against human SK-BR-3 cells assessed as inhibition of cell growth incubated for 72 hrs by MTS assay. The class given is functional, cell-based. As to conditions: SK-BR-3, 72 h. An outline of the steps:
(§1)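 Cells were grown at 37°C under 5% CO₂: PC3 in RPMI-1640, MDA-MB-231 in DMEM, and SKBr3 in McCoy's. They were seeded at 2000 cells/well and left for 24 h, then exposed for 72 h to varying concentrations or vehicle (0.5% DMSO final). Viability was read by MTS/PES absorbance at 490 nm relative to control. IC50 came from concentration-response curves; values are means ± SD of two independent experiments.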
Background: Tetrazolium assays rely on reduction of a dye to a coloured formazan, in cell work by metabolically active cells.

For experiment [2], the system named is PC-3. Description: Antiproliferative activity against human PC-3 cells assessed as inhibition of cell growth incubated for 72 hrs by MTS assay. The class given is functional, cell-based. As to conditions: PC-3, 72 h. An outline of the steps: as §1
In experiment [3] the test system is MDA-MB-231. Description: Antiproliferative activity against human MDA-MB-231 cells assessed as inhibition of cell growth incubated for 72 hrs by MTS assay. In kind it is functional, cell-based. To be noted: MDA-MB-231, 72 h. The method, boiled down:
as §1

Experiment [4] concerns SK-BR-3. Description: Antiproliferative activity against human SK-BR-3 cells. The class given is functional, cell-based. An outline of the steps: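 They were seeded at 2000 cells/well and left for 24 h, then exposed for 72 h to varying concentrations or vehicle (0.5% DMSO final). Viability was read by MTS/PES absorbance at 490 nm relative to control. IC50 came from concentration-response curves; values are means ± SD of two independent experiments.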

The subject of experiment [5] is SK-BR-3. Description: Effect on HSP90 independent beta-actin protein level in human SK-BR-3 cells at 0.1 to 10 uM incubated for 24 hrs by Western blot analysis. The class given is functional, cell-based. As to conditions: dose 0.1-10 µM. The method, boiled down: (§2)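 SKBr3 cells were seeded at 700,000/well and grown to ~80% confluency. They were treated for 24 h with compound or vehicle (1% DMSO), then lysed in Triton/SDS buffer with protease and phosphatase inhibitors. Protein (20 ug, BCA-normalized) was run on 10% SDS-PAGE and transferred to PVDF. Blots were probed overnight at 4°C with 1:1000 anti-HER2, Hsp70, Hsp90, Akt, CDK6 or β-actin, then detected by HRP secondary and ECL.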
A general note: In western blotting, separated proteins are transferred to a membrane and probed.

Experiment [6] addresses T1, Heat shock protein HSP90 (Homo sapiens) (UniProt P07900+P08238). Description: Inhibition of C-terminal HSP90 in human SK-BR-3 cells at 0.1 to 10 uM incubated for 24 hrs by Western blot analysis. To be noted: dose 0.1-10 µM.
For experiment [7], the target named is T1, Heat shock protein HSP90 (Homo sapiens). Description: Inhibition of C-terminal HSP90 in human SK-BR-3 cells assessed as HER-2 degradation incubated for 24 hrs by Western blot analysis. The class given is cell-based. To be noted: dose 0.1-10 µM. An outline of the steps:
as §2

Experiment [8] has the same target. Description: Inhibition of C-terminal HSP90 in human SK-BR-3 cells assessed as reduction in HSR induction with constant Hsp70 level at 0.1 to 10 uM incubated for 24 hrs by Western blot analysis. In kind it is cell-based. To be noted: dose 0.1-10 µM. The method, boiled down:
as §2

Activity calls are given as the source filed them. No cut-off for these calls is given here. Bounds are passed on as bounds.

One may read the IC50 as the concentration at which inhibition is half-maximal.

In the case of `COC(=O)C1CCC(Oc2ccc(CCNC(=O)c3ccc(OC)c(-c4cccc(OC)c4)c3)c(-c3cccc(F)c3)c2)CC1` (stereo unspecified), the IC50 in experiment [1], in experiment [2] and in experiment [3] was > 50 µM throughout.
Regarding `CCN1CCC(Oc2ccc(CCNC(=O)c3ccc(OC)c(-c4cccc(OC)c4)c3)c(-c3cccc(F)c3)c2)CC1`, the 50% inhibitory concentration (IC50) in experiment [1] amounted to 6.6 µM; in experiment [2] it was 13.5 µM; in experiment [3], 8.46 µM.
Taken in the same sequence, the figures for `CCCN1CCC(Oc2ccc(CCNC(=O)c3ccc(OC)c(-c4cccc(OC)c4)c3)c(-c3cccc(F)c3)c2)CC1` were 0.56 µM, 11 µM and 6.37 µM.
As to `COc1cccc(-c2cc(C(=O)NCCc3ccc(OC4CCC(C(=O)Nc5ccccc5)CC4)cc3-c3cccc(F)c3)ccc2OC)c1` (stereo unspecified), the half-maximal inhibitory concentration (IC50) in experiment [1], in experiment [2] and in experiment [3] was > 50 µM throughout.
As for `CC(C)=CCc1cc(C(=O)NCCc2ccc(OC3CCC(CCc4ccccc4)CC3)cc2-c2cccc(F)c2)ccc1O` (stereo unspecified), the 50% inhibitory concentration (IC50) in experiment [1], in experiment [2] and in experiment [3] was > 50 µM throughout.
As to `COc1cccc(-c2cc(C(=O)NCCc3ccc(OCCCB4OC(C)(C)C(C)(C)O4)cc3-c3cccc(F)c3)ccc2OC)c1`, the results for the IC50 in experiment [1], in experiment [2] and in experiment [3] were 15.3 µM, 8.07 µM and 35.1 µM, respectively.
For `COc1cccc(-c2cc(C(=O)NCCc3ccc(OC4CCN(Cc5ccccc5)CC4)cc3-c3cccc(F)c3)ccc2OC)c1`, in that order: > 50 µM, > 50 µM and > 50 µM.
Consider `CC(=O)NCCc1ccc(OC2CCC(OCc3ccccc3)CC2)cc1-c1cccc(F)c1` (stereo unspecified), for which the 50% inhibitory concentration (IC50) in experiment [4] was > 50 µM.
As for `CCCC1CCC(Oc2ccc(CCNC(=O)c3ccc(OC)c(-c4cccc(OC)c4)c3)c(-c3cccc(F)c3)c2)CC1` (stereo unspecified), the IC50 in experiment [1], in experiment [2] and in experiment [3] was > 50 µM each time.
For the compound `COc1cccc(-c2cc(C(=O)NCCc3ccc(OC4CCC(C(F)(F)Oc5ccccc5)CC4)cc3-c3cccc(F)c3)ccc2OC)c1` (stereo unspecified), the IC50 in experiment [1], in experiment [2] and in experiment [3] was > 50 µM each time.
As for `CC(C)=CCc1cc(C(=O)NCCc2ccc(OC3CCC(SCc4ccccc4)CC3)cc2-c2cccc(F)c2)ccc1O` (stereo unspecified), the half-inhibitory concentration (IC50) in experiment [1], in experiment [2] and in experiment [3] was > 50 µM throughout.
In the case of `CC(C)=CCc1cc(C(=O)NCCc2ccc(OC3CCC(Cc4ccccc4)CC3)cc2-c2cccc(F)c2)ccc1O` (stereo unspecified), the concentration for half-maximal inhibition (IC50) in experiment [1], in experiment [2] and in experiment [3] was > 50 µM in each case.
Consider `COc1cccc(-c2cc(C(=O)NCCc3ccc(OC4CCNCC4)cc3-c3cccc(F)c3)ccc2OC)c1`, for which the results for the IC50 in experiment [1], in experiment [2] and in experiment [3] were 0.9 µM, 3.08 µM and 3.29 µM, respectively. The outcome in experiment [5] was inactive. In addition, the inhibition result in experiment [6] and in experiment [8] was “Active” in each case. For the same compound, in experiment [7], the inhibition entry is “Dose-Dependent Effect”.
Consider `COc1cccc(-c2cc(C(=O)NCCc3ccc(OC4CCC(SCc5ccccc5)CC4)cc3-c3cccc(F)c3)ccc2OC)c1` (stereo unspecified), for which the half-maximal inhibitory concentration (IC50) in experiment [1], in experiment [2] and in experiment [3] was > 50 µM each time.
As for `COc1cccc(-c2cc(C(=O)NCCc3ccc(OC4CCC(COc5ccccc5)CC4)cc3-c3cccc(F)c3)ccc2OC)c1` (stereo unspecified), the half-inhibitory concentration (IC50) in experiment [1], in experiment [2] and in experiment [3] was > 50 µM throughout.
Take `COc1cccc(-c2cc(C(=O)NCCc3ccc(OC4CCC(OCc5ccccc5)CC4)cc3-c3cccc(F)c3)ccc2OC)c1` (stereo unspecified): the IC50 in experiment [1], in experiment [2] and in experiment [3] was > 50 µM throughout.
Regarding `COc1cccc(-c2cc(C(=O)NCCc3ccc(OC4CCN(C)CC4)cc3-c3cccc(F)c3)ccc2OC)c1`, the IC50 in experiment [1] was determined as 3.46 µM; in experiment [2], 6.6 µM; in experiment [3], 4.87 µM.
Taken in the same sequence, the figures for `COc1cccc(-c2cc(C(=O)NCCc3ccc(OC4CCC(CSc5ccccc5)CC4)cc3-c3cccc(F)c3)ccc2OC)c1` (stereo unspecified) were > 50 µM, > 50 µM and > 50 µM.
Turning to `COc1cccc(-c2cc(C(=O)NCCc3ccc(OCCCB(O)O)cc3-c3cccc(F)c3)ccc2OC)c1`, the IC50 in experiment [1] was 21.6 µM; in experiment [2], 13.3 µM; in experiment [3] it was 36.6 µM.
`COc1cccc(-c2cc(C(=O)NCCc3ccc(OC4CCC(Cc5ccccc5)CC4)cc3-c3cccc(F)c3)ccc2OC)c1` (stereo unspecified): the IC50 in experiment [1], in experiment [2] and in experiment [3] was > 50 µM throughout.
As to `COc1cccc(-c2cc(C(=O)NCCc3ccc(OC4CCC(CCc5ccccc5)CC4)cc3-c3cccc(F)c3)ccc2OC)c1` (stereo unspecified), the IC50 in experiment [1], in experiment [2] and in experiment [3] was > 50 µM in each case.
For `COc1cccc(-c2cc(C(=O)NCCc3ccc(OC4CCOCC4)cc3-c3cccc(F)c3)ccc2OC)c1`, the IC50 in experiment [1], in experiment [2] and in experiment [3] was > 50 µM in each case.
As to `COc1cccc(-c2cc(C(=O)NCCc3ccc(OC4CCCCC4)cc3-c3cccc(F)c3)ccc2OC)c1`, the IC50 in experiment [1], in experiment [2] and in experiment [3] was > 50 µM throughout.
As for `COc1cccc(-c2cc(C(=O)NCCc3ccc(OC4CCC(CNc5ccccc5)CC4)cc3-c3cccc(F)c3)ccc2OC)c1` (stereo unspecified), the IC50 in experiment [1], in experiment [2] and in experiment [3] was > 50 µM each time.
`CNC(=O)C1CCC(Oc2ccc(CCNC(=O)c3ccc(OC)c(-c4cccc(OC)c4)c3)c(-c3cccc(F)c3)c2)CC1` (stereo unspecified): the half-inhibitory concentration (IC50) in experiment [1], in experiment [2] and in experiment [3] was > 50 µM in each case.
Take `C=CCN1CCC(Oc2ccc(CCNC(=O)c3ccc(OC)c(-c4cccc(OC)c4)c3)c(-c3cccc(F)c3)c2)CC1`: the figures for the IC50 in experiment [1], in experiment [2] and in experiment [3] were 6.43 µM, 12.7 µM and 7.35 µM, respectively.
For `COc1cccc(-c2cc(C(=O)NCCc3ccc(OC4CCN(C(C)C)CC4)cc3-c3cccc(F)c3)ccc2OC)c1`, in that order: 6.61 µM, 13.6 µM and 9.35 µM.
Taken in the same sequence, the figures for `COc1cccc(-c2cc(C(=O)NCCc3ccc(OC4CCC(C(=O)Oc5ccccc5)CC4)cc3-c3cccc(F)c3)ccc2OC)c1` (stereo unspecified) were > 50 µM, > 50 µM and > 50 µM.

The record behind these values is ChEMBL document CHEMBL5344476, “Development of Hsp90 C-terminal inhibitors with noviomimetics that manifest anti-proliferative activities” (RSC Med Chem, 2024).
